Compound activity (PubChem BioAssay)
Diaph act CS: diaphorase activation or chemical reduction counter-screen; 190,000 compounds, 0.005% hits; Diaphorase/resazurin coupled assay, resorufin fluorescence, 16 min; active compounds read high; 1 = vehicle wells, 0 = NADH-free wells; activation factor at 20 µM;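 active = diaphorase activity raised at least twofold by the compound at 20 µM; inactive = activation factor below 2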
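Assay system: Purified diaphorase enzyme from Clostridium kluyveri | Amount: Enzyme 0.07 U/mL final | Dosing: Compound 20 µM once, DMSO 1% | Timing: 16 min reaction at room temperature | Detection: Fluorescence, excitation 544 nm and emission 590 nm | Evaluation: Higher resorufin formation from activation or reduction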
G6PDH counter: L. mesenteroides G6PDH inhibition counter-screen; inhibition, % at 5 µM; Purified L. mesenteroides G6PDH, diaphorase/resazurin coupled fluorescence, 45 min; 200,000 compounds, 0.12% hits
Redox H2O2 prof: compounds producing H2O2 with reducing agent – biochemical, NIH compound library profiling, artefact control for MLSCN library redox annotation, primary screen. 200,000 compounds, 0.03% hits. DTT-dependent redox cycling H2O2, phenol red/HRP absorbance; 100% = 100 µM peroxide control, 0% = buffer. activation, % at 10 µM. AID 878;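 active = activation of at least 50% relative to the plate's high and low controls in the primary single-dose screen; inactive = activation below 50%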;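 also: compound incubated with DTT at 0.8 mM final as the reducing agent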
Diaph inh CS: counter-screen for diaphorase-based assays: diaphorase inhibitors and chemical oxidizers; diaphorase resazurin-to-resorufin fluorescence, NADH, 16 min; bacterial (C. kluyveri) enzyme, not human; inhibition, % at 20 µM; 190,000 compounds, 0.69% hits;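 active = primary screen inhibition at 20 µM above a set limit, cut at about 50% in these data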
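Detection: fluorescence of resorufin formed from resazurin, Ex 544/Em 590 nm; test system: Clostridium kluyveri diaphorase enzyme; amount: 0.14 U/mL diaphorase, enzyme working solution; times: 16-min room-temperature incubation before reading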
Lmaj promast: Leishmania major promastigote growth inhibition; Leishmania major promastigotes, resazurin fluorescence viability; AID 1063; 200,000 compounds, 9% hits; inhibition, % at 10 µM;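 also: promastigotes grown with compound for 44 hours at 28 °C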
PfG6PD inh: PfG6PD (Plasmodium falciparum) enzyme inhibition. PfGluPho enzyme, NADPH resazurin-diaphorase fluorescence. 350,000 compounds, 0.78% hits. inhibition, % at 20 µM. AID 504690;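 active = inhibition reaching at least a set limit at 20 µM in the primary screen, cut at about 59% in these data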
Of the large screens only hits and unclear results are named; the others gave an inactive call. The full list was thinned out, with hits kept by preference. Rule as the data show it, unless noted: active = inhibition above about 50%; inactive = the rest.

C=CCc1ccccc1OCC(O)CN(CC)CC (stereo not drawn)	none
CC1=NN(c2ccc(Cl)cc2)C(=O)C1C(c1cccc(O)c1)c1c(C)[nH]n(-c2ccc(Cl)cc2)c1=O (stereo not drawn)	none
CC(=O)c1c(C)[nH]c(C(=O)NC(C)c2ccccc2)c1C (stereo not drawn)	none
COc1ccc(OCC(O)CN2CCOCC2)cc1 (stereo not drawn)	none (no result: Diaph act CS, G6PDH counter, Redox H2O2 prof, Diaph inh CS, Lmaj promast)
Cc1cc(C(=O)NCC23CC4CC(CC(C4)C2)C3)c(C)o1	none (no result: PfG6PD inh)
C=CCN1C(=O)C(C)(C)N(C(C)=O)c2ccccc21	none
CCCN1C(=O)N(c2cccc(C)c2)C(C)(O)CC1(C)C (stereo not drawn)	none (no result: Diaph act CS, G6PDH counter, Redox H2O2 prof, Diaph inh CS, Lmaj promast)
CCN(CCCNC(=O)CCCOc1cc(=O)n(C)c2ccccc12)Cc1ccccc1	Lmaj promast 86.3
COc1cc(/C=C(\NC(C)=O)C(=O)Nc2ccc(NC(C)=O)cc2)ccc1OC(C)=O	Lmaj promast 57
CC(C)[C@H](Nc1ccc(C(F)(F)F)cc1[N+](=O)[O-])C(=O)O	none (no result: Diaph act CS, G6PDH counter, Redox H2O2 prof, Diaph inh CS, Lmaj promast)
c1ccc(Cc2nnc(N3CCOCC3)c3ccccc23)cc1	G6PDH counter 56
CC(C)C1CC(CCNCc2ccc3c(c2)OCO3)(c2ccccc2)CCO1 (stereo not drawn)	none (no result: Diaph act CS, G6PDH counter, Redox H2O2 prof, Diaph inh CS, Lmaj promast)
COc1ccc(OC)c(NC(=S)NCCCN2CCOCC2)c1	Lmaj promast 61.6 (no result: Redox H2O2 prof)
O=C1/C(=C/c2ccccc2)Oc2cc(OC(=O)N3CCOCC3)ccc21	Lmaj promast 74
O=C(Nc1cc(SCCO)cc([N+](=O)[O-])c1)c1ccco1	Lmaj promast 61
CCOC(=O)c1cc(CC)sc1/N=C/C1C(=O)CCCC1=O	none
N=C1/C(=C/c2ccc(-c3cccc(C(=O)O)c3)o2)C(=O)N=C2SC=C(c3ccccc3)N12	Diaph inh CS 53.7
Fc1ccccc1N1CCN(C(c2ccccn2)c2nnnn2C2CCCCC2)CC1 (stereo not drawn)	none
CC1CN(CC(O)COC(c2ccccc2)c2ccccc2)CC(C)O1 (stereo not drawn)	Lmaj promast 85.5
Cc1ccc(OCC(=O)NN=C2C3CC4CC(C3)CC2C4)cc1	none (no result: Diaph act CS, G6PDH counter, Redox H2O2 prof, Diaph inh CS, Lmaj promast)
Cc1ccc(-c2cc(-c3ccc4c(c3)OCO4)c(C#N)c(N)n2)o1	none
CCOP(=O)(OCC)c1nc(/C=C/c2ccccc2)oc1NCc1ccccc1	Diaph inh CS 54
CCc1cccc2c(C(=S)N3CCCC3)c[nH]c12	none (no result: Diaph act CS, Diaph inh CS)
CC(=O)N(CCC1(C(C)C)CCOC(C)(C)C1)C(C)c1cccs1 (stereo not drawn)	none (no result: Diaph act CS, G6PDH counter, Redox H2O2 prof, Diaph inh CS, Lmaj promast)
N#Cc1cccc(NC(=O)C2SC(=Nc3ccccc3)C(C(=O)N3CCOCC3)=C2N)c1 (stereo not drawn)	Lmaj promast 54
CN1CCN(C(=S)c2cn(Cc3ccccc3F)c3ccccc23)CC1	none
O=C(CCc1ccc(Oc2cc([N+](=O)[O-])cc([N+](=O)[O-])c2)cc1)Nc1cccc(Cl)c1	Lmaj promast 100.1
COc1cc(C(=O)NCc2nnc(SCC(=O)N3CCOCC3)o2)cc(OC)c1OC	none
O=C1c2[nH]nc(-c3ccccc3O)c2C(c2ccc(F)cc2)N1Cc1ccco1 (stereo not drawn)	Lmaj promast 94
C[C@@H](NC(=O)[C@@H]1Cc2ccccc2CN1)C(=O)Nc1ccc2c(c1)OCO2	none (no result: Diaph act CS, G6PDH counter, Redox H2O2 prof, Diaph inh CS, Lmaj promast)
Cc1ccc(C=Nc2ccc(N(C)C)cc2)o1	Lmaj promast 80
COc1ccc(NC(=O)c2ccccc2F)cc1Cl	none
CCOc1ccc(-n2c(SCC(=O)O)nc3sc4c(c3c2=O)CCCC4)cc1	none (no result: Diaph act CS, G6PDH counter, Redox H2O2 prof, Diaph inh CS, Lmaj promast)
O=C(CCC(=O)c1cccs1)OCc1ccc([N+](=O)[O-])cc1	none (no result: Diaph act CS, G6PDH counter, Redox H2O2 prof, Diaph inh CS, Lmaj promast)
CCOC(=O)C1CCCN(c2c(C(=O)c3ccccc3)cnc3ccccc23)C1 (stereo not drawn)	Lmaj promast 50.7
COc1cnc(-c2ccccn2)nc1Sc1cccc(Cl)c1	Lmaj promast 100
Nc1ncnc2oc(-c3ccco3)c(-c3ccco3)c12	Lmaj promast 52
O=C(Nc1nc2ccc(F)cc2s1)c1ccccn1	Lmaj promast 100.2
COc1cccc(CN(CC(=O)NC2CCCC2)C(=O)Cn2nnc(-c3cccs3)n2)c1	none
CC(=O)N1c2ccccc2N(Cc2ccc(C)cc2C)C(=O)C1(C)C	Lmaj promast 93.7
Cc1ccc(C(C(=O)NC(C)(C)C)N(Cc2ccccc2)C(=O)c2snc(C(N)=O)c2N)o1 (stereo not drawn)	Lmaj promast 54
Cc1ccc(Sc2ccc(NC(=O)CCl)cc2)c(C)c1	Lmaj promast 97
CCN(CC(=O)NCc1ccc(F)cc1)C(=O)c1ccc(COc2ccccc2)cc1	none (no result: Diaph act CS, G6PDH counter, Redox H2O2 prof, Diaph inh CS, Lmaj promast)
O=[N+]([O-])c1nn(-c2ccc3c(c2)OCCO3)n(O)c1=NCc1ccccc1Cl	Lmaj promast 81.7
CC(C)OCCCNC(=O)CCSc1ccc(Cl)cc1	none
NCCOc1ccc(C2CCCCC2)cc1	Lmaj promast 100.0
Cc1cc(C)n(-c2nnc(C)n2/N=C/c2ccccc2OCc2ccccc2Cl)n1	none
CCOC(=O)c1cnc2sc3c(n2c1=O)CCCC3	Lmaj promast 100
CN(Cc1ccccc1)c1nc(N)c([N+](=O)[O-])c(NCc2ccccc2)n1	none
Cc1c(Cl)cccc1NS(=O)(=O)c1ccc(-c2ccc(=O)[nH]n2)o1	none (no result: Diaph act CS, G6PDH counter, Redox H2O2 prof, Diaph inh CS, Lmaj promast)
Cc1ccc(Oc2nc(CN3CCOCC3)nc3sc4c(c23)CCC(C)C4)cc1 (stereo not drawn)	Lmaj promast 76
CS(=O)(=O)c1ccc(Cl)c(NC(=O)C2CCN(S(=O)(=O)c3cccs3)CC2)c1	none (no result: Diaph act CS, G6PDH counter, Redox H2O2 prof, Diaph inh CS, Lmaj promast)
CC(C(=O)NCC1CCCCC1)N1CCc2ccccc2C1 (stereo not drawn)	none
Cc1ccc(NC(=O)CN(c2ccc(Cl)cc2)S(=O)(=O)c2cc([N+](=O)[O-])ccc2Cl)cc1	Lmaj promast 59
O=C(c1ccc(Cl)c(S(=O)(=O)N2CCc3ccccc3C2)c1)N1CCN(c2ccccc2)CC1	none
CC(SC(=S)N(C)Cc1cccs1)C(=O)O (stereo not drawn)	none
Cc1csc(NC(=O)CSc2nnc(C)s2)n1	none
O=[N+]([O-])c1ccc(NCCCN2CCOCC2)c([N+](=O)[O-])c1	Lmaj promast 84
Cc1n[nH]c(C)c1CCCCOc1ccccc1[N+](=O)[O-]	none (no result: Diaph act CS, G6PDH counter, Redox H2O2 prof, Diaph inh CS, Lmaj promast)
